Results taken from ChEMBL document CHEMBL3352644, “Selenadiazole derivatives as potent thioredoxin reductase inhibitors that enhance the radiosensitivity of cancer cells” (Eur J Med Chem, 2014).
≈ marks a conversion by molar mass, not a printed value. Calls of active or inactive are those of the source. The calls are words filed in the database; no cut-off is given here.

What was measured:
[1] = tested on: A-375; experiment: Induction of cell shrinkage in human A375 cells pre-treated with 20 uM p38 inhibitor […] for 1 hr followed by 8 ug/mL compound exposure for 18 hrs by microscopy; type: functional, cell-based
How it was run: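 A375 cells pretreated 1 h with […] JNK inhibitor SP600125 or p38 inhibitor SB203580, then given […] compound for 18 h. Morphology imaged.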

[2] = tested on: A-375; experiment: Cytotoxicity against human A375 cells pre-treated with 20 uM p38 inhibitor […] for 1 hr followed by 8 ug/mL compound exposure for 18 hrs by MTT assay; type: functional, cell-based
How it was run: (§1)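 A375 cells pretreated 1 h with 20 µM SP600125 (JNK) or SB203580 (p38), then exposed to compound at 8 µg/ml for 18 h. Viability by MTT (formazan in DMSO, 570 nm), expressed as % of control.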

[3] = tested on: A-375; experiment: Reduction in Trx expression in human A375 cells at 2 ug/mL after 18 hrs by Western blotting method; type: functional, cell-based
[4] = tested on: A-375; experiment: Induction of apoptosis in human A375 cells assessed as caspase 3 activation at 2 ug/mL incubated for 18 hrs by Western blotting method; type: functional, cell-based
How it was run: (§2)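 A375 cells treated with 2 µg/ml alone or with 8 Gy X-ray (6 h pretreatment, then 12 h; 18 h total). RIPA lysates (50 µg protein) run on SDS-PAGE and immunoblotted for caspases and PARP cleavage. Reprobed for β-actin as loading control.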

[5] = tested on: A-375; experiment: Induction of apoptosis in human A375 cells assessed as PARP cleavage at 2 ug/mL incubated for 6 hrs followed by irradiation with 8 Gy X-ray at 37 degC for 12 hrs by Western blotting method; type: functional, cell-based; how it was run: as §2
[6] = tested on: A-375; experiment: Induction of ROS generation in human A375 cells at 2 ug/mL incubated for 6 hrs followed by irradiation with 8 Gy X-ray at 37 degC for 12 hrs by DCF and DHE dye based fluorescence assay; type: functional, cell-based
How it was run: (§3)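 A375 cells (4 × 10⁴/well) cultured 24 h, then treated 6 h at 8 or 16 µg/ml or at 2 or 4 µg/ml, and given 0 or 8 Gy X-ray. Loaded with H₂DCF or DHE for 30 min at 37 °C in the dark. Fluorescence read at 485/535 nm (DCF) or 480/610 nm (DHE); % of control.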

[7] = tested on: A-375; experiment: Cytotoxicity against human A375 cells pre-treated with 20 uM JNK inhibitor SP600125 for 1 hr followed by 8 ug/mL compound exposure for 18 hrs by MTT assay; type: functional, cell-based; how it was run: as §1
[8] = tested on: A-375; experiment: Induction of ROS generation in human A375 cells at 2 ug/mL […] by DCF and DHE dye based fluorescence assay; type: functional, cell-based
[9] = tested on: A-375; experiment: Reduction in Bcl-2 expression in human A375 cells at 4 ug/mL incubated for 6 hrs followed by irradiation with 8 Gy X-ray at 37 degC for 12 hrs by Western blotting method; type: functional, cell-based
How it was run: (§4)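 A375 cells given […] for 6 h, then 0 or 8 Gy X-ray at 1.5 Gy/min and 12 h further culture. Lysis in ice-cold RIPA, pH 7.4, with protease and phosphatase inhibitors; protein by BCA. […] protein per lane on SDS-PAGE, transferred to nitrocellulose. Blocked in 5% milk/TBST. Primary 1:1000, 10 h, 4 °C; HRP secondary 1:2000, 1.5 h.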

[10] = tested on: A-375; experiment: Reduction in Trx expression in human A375 cells at 2 ug/mL incubated for 6 hrs followed by irradiation with 8 Gy X-ray at 37 degC for 12 hrs by Western blotting method; type: functional, cell-based
[11] = tested on: A-375; experiment: Induction of apoptosis in human A375 cells assessed as caspase 9 activation at 2 ug/mL incubated for 6 hrs followed by irradiation with 8 Gy X-ray at 37 degC for 12 hrs by fluorometric assay; type: functional, cell-based
How it was run: (§5)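 Cells seeded at 1 × 10⁶ per 10 cm dish and treated with 2 µg/ml alone or with 8 Gy X-ray for 18 h total. RIPA lysates clarified by spinning at 12,000 rpm for 5 min; 80 µg protein given Ac-DEVD-AMC (caspase-3), Ac-IETD-AMC (caspase-8) or Ac-LEHD-AMC (caspase-9). Incubated 2 h at 37 °C in the dark; fluorescence at 380/440 nm.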

[12] = tested on: A-375; experiment: Induction of cell morphological changes in human A375 cells pre-treated with 20 uM p38 inhibitor […] for 1 hr followed by 8 ug/mL compound exposure for 18 hrs; type: functional, cell-based
[13] = tested on: A-375; experiment: Induction of apoptosis in human A375 cells assessed as caspase 8 activation at 2 ug/mL incubated for 18 hrs by fluorometric assay; type: functional, cell-based; how it was run: as §5
[14] = tested on: A-375; experiment: Induction of apoptosis in human A375 cells assessed as caspase 8 activation at 2 ug/mL incubated for 6 hrs followed by irradiation with 8 Gy X-ray at 37 degC for 12 hrs by fluorometric assay; type: functional, cell-based; how it was run: as §5
[15] = tested on: A-375; experiment: Cytotoxicity against human A375 cells incubated for 6 hrs followed by irradiation with 8 Gy X-ray at 37 degC for 12 hrs by MTT assay; type: functional, cell-based; settings: A-375, light or radiation study
How it was run: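 A375 cells (DMEM, 10% FBS, 37 °C, 5% CO2) seeded at 4 × 10⁴ cells/well and grown to 70–80% confluence. Treated with 0, 1, 2, 4, 8, 16 or 32 µg/ml for 6 h, then given 0 or 8 Gy X-ray (linear accelerator, 1.5 Gy/min), then 12 h more at 37 °C. MTT 4 h, formazan dissolved in DMSO, read at 570 nm; % of control; three repeats.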

[16] = tested on: A-375; experiment: Induction of apoptosis in human A375 cells assessed as caspase 9 activation at 2 ug/mL incubated for 18 hrs by Western blotting method; type: functional, cell-based; how it was run: as §2
[17] = tested on: A-375; experiment: Induction of apoptosis in human A375 cells assessed as caspase 8 activation at 2 ug/mL incubated for 6 hrs followed by irradiation with 8 Gy X-ray at 37 degC for 12 hrs by Western blotting method; type: functional, cell-based; how it was run: as §2
[18] = tested on: A-375; experiment: Induction of ROS generation in human A375 cells at 4 ug/mL incubated for 6 hrs followed by irradiation with 8 Gy X-ray at 37 degC for 12 hrs by DCF and DHE dye based fluorescence assay; type: functional, cell-based; how it was run: as §3
[19] = tested on: A-375; experiment: Induction of apoptosis in human A375 cells assessed as caspase 8 activation at 2 ug/mL incubated for 18 hrs by Western blotting method; type: functional, cell-based; how it was run: as §2
[20] = tested on: A-375; experiment: Reduction in Bcl-2 expression in human A375 cells at 4 ug/mL incubated for 18 hrs by Western blotting method; type: functional, cell-based; how it was run: as §4
[21] = tested on: A-375; experiment: Induction of apoptosis in human A375 cells assessed as accumulation at subG1 phase at 4 ug/mL incubated for 18 hrs by propidium iodide staining based flow cytometry (reference value: 1.8%); type: functional
How it was run: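 A375 cells treated at 10 or 4 µg/ml for 6 h, given 0 or 8 Gy X-ray, then 12 h more. Trypsinized, washed in PBS, fixed overnight in ice-cold 75% ethanol at −20 °C. Stained with propidium iodide, 30 min at 37 °C in the dark; DNA content and sub-G1 population read by flow cytometry.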

COc1cc(-c2nc3cc(-c4ccc5n[se]nc5c4)ccc3[nH]2)cc(OC)c1OC
Activity [1]: inactive | Activity [2]: inactive | Activity [3]: Active | Activity [4]: Active | Activity [5]: Active | Activity [6]: Active | Activity [7]: Active | Activity [8]: Active | Activity [9]: Active | Activity [10]: Active | Activity [11]: Active | Activity [12]: inactive | Activity [13]: Active | Activity [14]: Active | IC50 [15]: 2.2 µg/mL (≈ 4.73 µM) | Activity [16]: Active | Activity [17]: Active | Activity [18]: Active | Activity [19]: Active | Activity [20]: Active | Activity [21]: 36.2%
